Consider 27 compounds from ChEMBL document CHEMBL4014335, “Activation of Phenyl 4-(2-Oxo-3-alkylimidazolidin-1-yl)benzenesulfonates Prodrugs by CYP1A1 as New Antimitotics Targeting Breast Cancer Cells” (J Med Chem, 2017).

For orientation: IC50 means the concentration that gives 50% inhibition.

One experiment has as its system HT-29. Description: Antiproliferative activity against human HT-29 cells after 48 hrs by SRB assay. Type of experiment: functional, cell-based. The following applies: HT-29, 48 h. The essentials:
(§1)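 SRB assay run as in the NCI screen with slight modifications. Seeding: HT-29 5.0 x 10^3, M21 3.5 x 10^3, MCF7 7.5 x 10^3 cells; cells preincubated 24 h. Drug in DMSO added at 0.75 to 1.0 x 10^5 nM for 48 h. TCA fixation, sulforhodamine B staining, absorbance 530-565 nm. At least two experiments in triplicate; runs accepted only when relative SD < 10%.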

A further experiment has as its system M21. Description: Antiproliferative activity against human M21 cells after 48 hrs by SRB assay. It counts as functional, cell-based. Conditions: M21, 48 h. In outline:
as §1
A general note: The SRB assay estimates cell density from bound dye.

For the next experiment, the system named is MCF7. In words: Antiproliferative activity against human MCF7 cells after 48 hrs by SRB assay. It counts as functional, cell-based. The following applies: MCF7, 48 h. In outline:
as §1

Experiment [1] is described as follows: Selectivity ratio of IC50 for human HT-29 cells to IC50 for human MCF7 cells. It counts as functional. In outline: (§2)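 Ratio is IC50 in reference line over IC50 in sensitive line. […] Cells in DMEM with 5% calf serum at 37 °C. At least two experiments, triplicate cultures; assay accepted when relative SD < 10%.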
Experiment [2] can be described thus: Selectivity ratio of IC50 for human M21 cells to IC50 for human MCF7 cells. Type of experiment: functional. In outline: as §2

Regarding `CCCN1CCN(c2ccc(S(=O)(=O)Oc3ccc(OC)cc3)cc2)C1=O`, the IC50 in the experiment on HT-29 is 16 µM; with M21, 23 µM; with MCF7, 20 µM. In addition, the “Ratio IC50” value in experiment [1] is on record as 0.8; in experiment [2], 1.2.
In the same order, the values of `CCN1CCN(c2ccc(S(=O)(=O)Oc3cc(OC)c(OC)c(OC)c3)cc2)C1=O` are 0.64 µM, 0.87 µM, 0.7 µM, 0.9 and 1.2.
In the same order, the values of `CCCN1CCN(c2ccc(S(=O)(=O)Oc3ccc(OC)c(OC)c3)cc2)C1=O` are 14 µM, 28 µM, 6.8 µM, 2 and 4.1.
Regarding `CCN1CCN(c2ccc(S(=O)(=O)Oc3cc(OC)cc(OC)c3)cc2)C1=O`, the IC50 with HT-29 is 4.3 µM; in the experiment with M21, 4.2 µM; in the experiment on MCF7 it was 3.5 µM. Besides, the “Ratio IC50” value in experiment [1] and in experiment [2] was 1.2 in each case.
In the case of `CCN1CCN(c2ccc(S(=O)(=O)Oc3cccc(Cl)c3)cc2)C1=O`, the IC50 was 6.8 µM in the experiment on HT-29, 3.9 µM with M21 and 5.4 µM in the experiment with MCF7. Moreover, the “Ratio IC50” value was determined as 1.3 in experiment [1] and 0.7 in experiment [2].
In the same order, the values of `CCCCN1CCN(c2ccc(S(=O)(=O)Oc3cc(Br)cc(Br)c3)cc2)C1=O` are 43 µM, over 100 µM, 0.058 µM, 740 and over 1700.
For `CCCCN1CCN(c2ccc(S(=O)(=O)Oc3cccc(F)c3)cc2)C1=O` the same measures were 76 µM, over 100 µM, 0.31 µM, 250 and over 320.
In the same order, the values of `CCCN1CCN(c2ccc(S(=O)(=O)Oc3ccccc3OC)cc2)C1=O` are over 100 µM, over 100 µM, 13 µM, over 7.7 and over 7.7.
For `CCN1CCN(c2ccc(S(=O)(=O)Oc3cccc(OC)c3)cc2)C1=O`, the IC50 in the experiment on HT-29 amounted to 22 µM; with M21, 7 µM; with MCF7, 14 µM. The “Ratio IC50” value in experiment [1] came out at 1.6; in experiment [2], 0.5.
In the same order, the values of `CCCN1CCN(c2ccc(S(=O)(=O)Oc3ccc(C)cc3)cc2)C1=O` are 25 µM, 28 µM, 64 µM, 0.4 and 0.4.
On to `CCCN1CCN(c2ccc(S(=O)(=O)Oc3cccc(C)c3)cc2)C1=O`, for which the results for the IC50 in the experiment on HT-29, in the experiment with M21 and in the experiment with MCF7 were 65 µM, 28 µM and 86 µM, respectively. For the same compound, the figures for the “Ratio IC50” value in experiment [1] and in experiment [2] were 0.8 and 0.3, respectively.
In the same order, the values of `CCCN1CCN(c2ccc(S(=O)(=O)Oc3ccc(C)cc3C)cc2)C1=O` are 26 µM, 9.7 µM, 1.5 µM, 17 and 6.5.
In the same order, the values of `CCCCN1CCN(c2ccc(S(=O)(=O)Oc3ccc(OC)cc3)cc2)C1=O` are 35 µM, over 100 µM, 2.5 µM, 14 and over 39.
For `COc1ccc(OS(=O)(=O)c2ccc(N3CCN(C)C3=O)cc2)cc1OC` the same measures were 12 µM, 8.5 µM, 12 µM, 1 and 0.72.
Regarding `CN1CCN(c2ccc(S(=O)(=O)Oc3cccc(Cl)c3)cc2)C1=O`, the IC50 in the experiment on HT-29 worked out at 2.1 µM; in the experiment with M21, 1.6 µM; with MCF7 it was 2.2 µM. For the same compound, the “Ratio IC50” value in experiment [1] is on record as 0.9; in experiment [2], 0.7.
In the same order, the values of `CCCCN1CCN(c2ccc(S(=O)(=O)Oc3ccc(F)c(F)c3)cc2)C1=O` are over 100 µM, over 100 µM, 0.76 µM, over 130 and over 130.
In the case of `Cc1ccc(OS(=O)(=O)c2ccc(N3CCN(C)C3=O)cc2)c(C)c1`, the values for the IC50 in the experiment on HT-29, with M21 and in the experiment on MCF7 were 3 µM, 1.8 µM and 2.5 µM, respectively. The figures for the “Ratio IC50” value in experiment [1] and in experiment [2] were 1.2 and 0.7, respectively.
For the compound `CCCCN1CCN(c2ccc(S(=O)(=O)Oc3cccc(Br)c3)cc2)C1=O`, the IC50 in the experiment on HT-29 was found to be 16 µM; with M21 it was 35 µM; with MCF7, 0.085 µM. Besides, the “Ratio IC50” value in experiment [1] stood at 190; in experiment [2] it was 410.
Regarding `CCCCN1CCN(c2ccc(S(=O)(=O)Oc3ccc(OC)c(OC)c3)cc2)C1=O`, the half-maximal inhibitory concentration (IC50) in the experiment with HT-29 was 21 µM; with M21 it was over 100 µM; in the experiment on MCF7 it was 0.34 µM. The “Ratio IC50” value in experiment [1] is listed as 61; in experiment [2] it was over 300.
`COc1cccc(OS(=O)(=O)c2ccc(N3CCN(C)C3=O)cc2)c1`: the IC50 in the experiment with HT-29 came to 2.5 µM; in the experiment with M21, 1.6 µM; with MCF7, 3 µM. The “Ratio IC50” value in experiment [1] is reported as 0.8; in experiment [2], 0.6.
In the case of `CCCN1CCN(c2ccc(S(=O)(=O)Oc3cccc(Cl)c3)cc2)C1=O`, the IC50 with HT-29 was found to be 13 µM; with M21, 8.6 µM; in the experiment with MCF7 it was 0.38 µM. In addition, the “Ratio IC50” value stood at 34 in experiment [1] and 23 in experiment [2].
As to `CCCN1CCN(c2ccc(S(=O)(=O)Oc3cccc(OC)c3)cc2)C1=O`, the IC50 in the experiment on HT-29 was 25 µM; in the experiment on M21, 10 µM; in the experiment with MCF7 it was 6.3 µM. Further, the “Ratio IC50” value in experiment [1] is on record as 4; in experiment [2], 1.6.
In the same order, the values of `COc1ccccc1OS(=O)(=O)c1ccc(N2CCN(C)C2=O)cc1` are 26 µM, 21 µM, 26 µM, 1 and 0.8.
On to `CCCN1CCN(c2ccc(S(=O)(=O)Oc3ccc(Cl)cc3)cc2)C1=O`, for which the values for the IC50 in the experiment on HT-29, in the experiment with M21 and in the experiment on MCF7 were 15 µM, 34 µM and 18 µM, respectively. The “Ratio IC50” value in experiment [1] was 0.8; in experiment [2], 1.9.
In the same order, the values of `CCCN1CCN(c2ccc(S(=O)(=O)Oc3ccccc3CC)cc2)C1=O` are over 100 µM, over 50 µM, 2.3 µM, over 43 and over 22.
For `CN1CCN(c2ccc(S(=O)(=O)Oc3cc(Cl)c(Cl)cc3Cl)cc2)C1=O`, the figures for the IC50 in the experiment with HT-29, with M21 and in the experiment on MCF7 were 0.6 µM, 0.42 µM and 0.63 µM, respectively. Moreover, the “Ratio IC50” value is on record as 1 in experiment [1] and 0.7 in experiment [2].
In the same order, the values of `CCCCN1CCN(c2ccc(S(=O)(=O)Oc3cc(F)cc(F)c3)cc2)C1=O` are over 100 µM, over 100 µM, 0.4 µM, over 250 and over 250.
